Experimental data from ChEMBL document CHEMBL1135824, “Interaction of designed sulfated flavanoids with antithrombin: lessons on the design of organic activators” (J Med Chem, 2002).
One block for each molecule: values may come before it.

Columns and labels:
[1] = Observed dissociation constant of interaction with plasma antithrombin at 25 degree Celsius in 20 mM sodium phosphate buffer at a pH 7.4; assay type: ADME, cell-free
Procedure, shortened: (§1)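 Human plasma antithrombin (1 µM) with TNS (5 µM) was titrated with the sulfated flavanoid. Buffer was 20 mM sodium phosphate, 0.1 mM EDTA, 0.1% PEG 8000, at pH 6.0 (I 0.025) or 7.4 (I 0.035). Fluorescence decrease was read at 432 nm (excitation 330 nm). KD came from fitting to a quadratic equilibrium binding equation.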

[2] = Non ionic interaction with plasma antithrombin at 25 degree Celsius in 20 mM sodium phosphate buffer at a pH 6.0; assay type: ADME, cell-free
[3] = target: Coagulation factor X (Homo sapiens) (UniProt P00742); test: Second order rate constant for antithrombin inhibition of factor Xa in the presence of activator determined
[4] = Observed dissociation constant of interaction with plasma antithrombin at 25 degree Celsius in 20 mM sodium phosphate buffer at a pH 6.0; assay type: ADME, cell-free; procedure, shortened: as §1
[5] = Non ionic interaction with plasma antithrombin at 25 degree Celsius in 20 mM sodium phosphate buffer at a pH 7.4; assay type: ADME, cell-free
[6] = Second order rate constant for antithrombin inhibition of factor Xa in the presence of activator determined
[7] = Dissociation constant of CS-Antithrombin interaction at 25 degree Celsius 20 mM sodium phosphate buffer at pH 6.0 at 3.0 uM; assay type: functional
Procedure, shortened: (§2)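 Competitive titration of CS into plasma antithrombin–TNS complex with tetrasaccharide EFGH″ held at a fixed level, much above antithrombin. Competitor levels spanned 0.67–6.7 × its own antithrombin KD. Run at 25 °C in 20 mM sodium phosphate, 0.1 mM EDTA, 0.1% PEG 8000, pH 6.0, I 0.025. Read-out was the decrease in TNS fluorescence with rising CS. Antithrombin was freshly diluted from pH 7.4 stock.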

[8] = Effect (4 uM) on second-order rate constant that accelerated inhibition of factor Xa by antithrombin-CS (0 uM) complex
[9] = Dissociation constant of CS-Antithrombin interaction at 25 degree Celsius 20 mM sodium phosphate buffer at pH 6.0 at 30 uM; assay type: functional; procedure, shortened: as §2
[10] = Effect (2 uM)on second-order rate constant that accelerated inhibition of factor Xa by antithrombin-CS (50 uM)complex
[11] = Dissociation constant of CS-Antithrombin interaction at 25 degree Celsius 20 mM sodium phosphate buffer at pH 6.0 at 4.5 uM; assay type: functional; procedure, shortened: as §2
[12] = Dissociation constant of CS-Antithrombin interaction at 25 degree Celsius 20 mM sodium phosphate buffer at pH 6.0 at 20 uM; assay type: functional; procedure, shortened: as §2
[13] = Dissociation constant of CS-Antithrombin interaction at 25 degree Celsius 20 mM sodium phosphate buffer at pH 6.0 at 0 uM; assay type: functional
[14] = Effect (1 uM) on second-order rate constant that accelerated inhibition of factor Xa by antithrombin-CS (50 uM)complex
[15] = Effect (2 uM)on second-order rate constant that accelerated inhibition of factor Xa by antithrombin-CS (0 uM) complex
[16] = Dissociation constant of CS-Antithrombin interaction at 25 degree Celsius 20 mM sodium phosphate buffer at pH 6.0 at 10 uM; assay type: functional; procedure, shortened: as §2
[17] = Effect (1 uM) on observed rate constant that accelerated inhibition of factor Xa by antithrombin-CS (0 uM) complex
[18] = Effect (4 uM) on second-order rate constant that accelerated inhibition of factor Xa by antithrombin-CS (50 uM)complex
[19] = Effect (0 uM) on second-order rate constant that accelerated inhibition of factor Xa by antithrombin-CS (50 uM)complex

Coagulation factor X (Homo sapiens), sequence (P00742 41-179 limits assumed): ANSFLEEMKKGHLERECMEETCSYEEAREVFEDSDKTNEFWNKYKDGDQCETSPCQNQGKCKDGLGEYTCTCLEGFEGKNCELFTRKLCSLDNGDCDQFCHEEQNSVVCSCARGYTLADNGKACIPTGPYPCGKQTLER
Coagulation factor X (Homo sapiens), sequence (P00742 235-488 limits assumed): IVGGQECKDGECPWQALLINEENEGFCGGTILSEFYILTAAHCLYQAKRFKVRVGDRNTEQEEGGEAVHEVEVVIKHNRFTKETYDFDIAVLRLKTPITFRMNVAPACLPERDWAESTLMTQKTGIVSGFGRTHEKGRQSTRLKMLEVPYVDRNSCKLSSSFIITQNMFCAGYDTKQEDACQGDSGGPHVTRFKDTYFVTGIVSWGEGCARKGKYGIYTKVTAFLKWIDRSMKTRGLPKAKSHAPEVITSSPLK

Kd [1]: 32.3 µM | Kd [2]: 380 µM | K ACT [3]: 3380 M⁻¹ s⁻¹ | Kd [4]: 10.7 µM | Kd [5]: 1100 µM
Compound: O=S(=O)(O)Oc1cc2c(c(OS(=O)(=O)O)c1)C[C@@H](OS(=O)(=O)O)[C@@H](c1ccc(OS(=O)(=O)O)c(OS(=O)(=O)O)c1)O2

kACT [6]: 2770 M⁻¹ s⁻¹ | KD non ionic [2]: 470 µM | Kd [4]: 26.1 µM
Compound: O=S(=O)(O)Oc1cc2c(c(OS(=O)(=O)O)c1)C[C@@H](OS(=O)(=O)O)[C@H](c1ccc(OS(=O)(=O)O)c(OS(=O)(=O)O)c1)O2 (racemic)

Kd [1]: 17.9 µM | Kd [2]: 1000 µM | K ACT [3]: 6750 M⁻¹ s⁻¹ | Kd [4]: 3.5 µM | Kd [5]: 2200 µM
Compound: O=S(=O)(O)Oc1cc2c(c(OS(=O)(=O)O)c1)C[C@H](OS(=O)(=O)O)[C@@H](c1ccc(OS(=O)(=O)O)c(OS(=O)(=O)O)c1)O2

second-order rate constant [8]: 6400 M⁻¹ s⁻¹ | second-order rate constant [10]: 4700 M⁻¹ s⁻¹ | second-order rate constant [14]: 4300 M⁻¹ s⁻¹ | second-order rate constant [15]: 3200 M⁻¹ s⁻¹ | second-order rate constant [17]: 2400 M⁻¹ s⁻¹ | second-order rate constant [18]: 7400 M⁻¹ s⁻¹ | second-order rate constant [19]: 2000 M⁻¹ s⁻¹
Compound: CO[C@H]1O[C@H](COS(=O)(=O)O)[C@@H](O[C@H]2O[C@@H](C(=O)O)[C@@H](O[C@H]3O[C@H](COS(=O)(=O)O)[C@@H](O[C@H]4O[C@H](C(=O)O)C[C@H](O)[C@H]4O)[C@H](OS(=O)(=O)O)[C@H]3NS(=O)(=O)O)[C@H](O)[C@H]2OS(=O)(=O)O)[C@H](OS(=O)(=O)O)[C@H]1OS(=O)(=O)O
KCS, APP [7]: 4.8 µM | KCS, APP [9]: 2.1 µM | KCS, APP [11]: 3.5 µM | KCS, APP [12]: 3.2 µM | KCS, APP [13]: 3.5 µM | KCS, APP [16]: 3.1 µM
